# Measured values: ChEMBL document CHEMBL1177683, “Synthesis and pharmacological evaluation of pyrazine N-acylhydrazone derivatives designed as novel analgesic and anti-inflammatory drug candidates” (2010)
# Calls of active or inactive are those of the source. No cut-off for these calls is given here.
# Experiments:
# Mus musculus [1] = experiment: Analgesic activity against formalin-induced acute pain in Swiss mouse assessed inhibition of nociception at 100 umol/kg, po administered 40 mins before formalin challenge measured for 15 to 30 mins relative to control; type: functional
# In short: (§1)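 Mice, 6 per group, received 20 µL of 2.5% formalin (0.92% formaldehyde in saline) into the ventral surface of the right hind paw. Dosing was 100 µmol/kg po in arabic gum vehicle (10 mL/kg), 40 min beforehand. Time spent licking the injected paw was recorded over 0–5 min (neurogenic phase) and 15–30 min (inflammatory phase). Data are mean ± S.E.M., ANOVA/Dunnett versus vehicle.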
# Mus musculus [2] = experiment: Analgesic activity in Swiss mouse assessed as increase in latency of paw licking at 100 umol/kg, po after 60 mins measured for 60 seconds by hot plate test (reference value: 4.9 +/- 0.5 seconds); type: functional
# Mus musculus [3] = experiment: Analgesic activity against formalin-induced acute pain in Swiss mouse assessed as decrease of time spent in paw licking at 100 umol/kg, po administered 40 mins before formalin challenge measured for 15 to 30 mins; type: functional, organism-based; in short: as §1
# Mus musculus [4] = experiment: Antiedematogenic activity in Swiss mouse assessed as decrease of capsaicin-induced ear edema weight at 100 umol/kg, po administered 40 mins before capsaicin challenge measured after 30 mins relative to control; parameters: scale not given: the % may be the effect or the level left
# Mus musculus [5] = experiment: Antinociceptive activity in Swiss mouse assessed as inhibition of acetic acid-induced abdominal constrictions at 100 umol/kg, po administered 40 mins before acetic acid challenge measured for 25 mins relative to control; type: functional; conditions: Abdomen
# In short: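 Mice were dosed at 100 µmol/kg po in arabic gum (10 mL/kg), 40 min before 0.6% v/v acetic acid ip (0.1 mL/10 g). Writhes (abdominal contraction, pelvic rotation, hind-limb extension) were counted for 20 min starting 5 min post-injection. Results are expressed as % inhibition versus vehicle controls. Groups of 6 (control 10), ANOVA/Dunnett.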
# Mus musculus [6] = experiment: Analgesic activity in Swiss mouse assessed as increase in latency of paw licking at 100 umol/kg, po after 120 mins measured for 60 seconds by hot plate test (reference value: 5.6 +/- 0.5 seconds); type: functional
# Mus musculus [7] = experiment: Analgesic activity in Swiss mouse assessed as increase in latency of paw licking at 100 umol/kg, po after 150 mins measured for 60 seconds by hot plate test (reference value: 5.1 +/- 0.4 seconds); type: functional
# Mus musculus [8] = experiment: Analgesic activity in Swiss mouse assessed as increase in latency of paw licking at 100 umol/kg, po after 90 mins measured for 60 seconds by hot plate test (reference value: 5.9 +/- 0.8 seconds); type: functional
# Mus musculus [9] = experiment: Antiedematogenic activity in Swiss mouse assessed as inhibition of capsaicin-induced ear edema at 100 umol/kg, po administered 40 mins before capsaicin challenge measured after 30 mins relative to control
Compound,inhibition in vivo at 100 µmol/kg (Mus musculus [1]) [%],Time (Mus musculus [2]) [s],Activity (Mus musculus [3]),Activity (Mus musculus [4]) [%],inhibition in vivo at 100 µmol/kg (Mus musculus [5]) [%],Time (Mus musculus [6]) [s],Time (Mus musculus [7]) [s],Time (Mus musculus [8]) [s],inhibition in vivo at 100 µmol/kg (Mus musculus [9]) [%]
O=C(N/N=C/c1ccc(F)cc1)c1cnccn1,72.3,4.6,Active,39.1,74.5,4.8,3.1,5.4,33.1
Cc1ccc(-c2cc(C(F)(F)F)nn2-c2ccc(S(N)(=O)=O)cc2)cc1 [CELECOXIB],68.4,5.5,–,25.5,56.9,4.4,3.8,5.7,56.4
O=C(N/N=C/c1ccc([N+](=O)[O-])cc1)c1cnccn1,44.4,3.1,Active,34,40.4,4.9,4.9,5.4,41.9
O=C(N/N=C/c1c2ccccc2cc2ccccc12)c1cnccn1,45.8,3.7,–,26.5,33.6,5.6,6.6,6.2,54.7
CC(C)c1ccc(/C=N/NC(=O)c2cnccn2)cc1,66.5,3.3,Active,31.2,67.6,5.2,4.6,4.7,46.6
CC(C)c1ccc(/C=N/NC(=O)c2nc3ccccc3nc2-c2ccccc2)cc1,66.5,4.6,–,30.7,77.3,5.4,4.3,5,47.5
COc1ccc(/C=N/NC(=O)c2cnccn2)cc1O,14.7,2,–,42.8,64.8,1.9,4.7,4,27
CC(C)(C)c1cc(/C=N/NC(=O)c2cnccn2)cc(C(C)(C)C)c1O,26.8,2.7,–,39.5,71.6,3.4,5.4,3.4,32.3
O=C(N/N=C/c1ccc2ccccc2c1)c1cnccn1,68,2.8,–,37.8,68.4,4.4,4.5,3.5,35.4
O=C(N/N=C/c1cc(=O)c2ccccc2o1)c1cnccn1,52.7,2.5,Active,26.1,86.3,6.2,4.2,3.5,55.3
COc1ccc2c(c1)c(CC(=O)O)c(C)n2C(=O)c1ccc(Cl)cc1 [INDOMETHACIN],39,–,–,29.7,73.1,–,–,–,49.3
O=C(N/N=C/c1ccc(-c2ccccc2)cc1)c1cnccn1,46.9,2.7,Active,32.9,57.3,4,4.5,3.5,47.7
COc1cc(/C=N/NC(=O)c2cnccn2)ccc1O,31.8,2.6,–,21.3,47,3.4,4.4,3.2,63.5
O=C(N/N=C/c1ccccc1)c1cnccn1,60.8,4.4,Active,40.6,42.4,4,5.2,4.2,30.5
O=C(N/N=C/c1ccc(O)cc1)c1cnccn1,16.7,3.1,–,33.7,61.4,5.3,4,3.4,42.3
COc1ccc(/C=N/NC(=O)c2cnccn2)cc1OC,29.1,4.8,–,29.5,73.6,6.3,3.8,4.2,49.6
O=C(N/N=C/c1ccc2c(c1)OCO2)c1cnccn1,46.7,2.4,Active,32.3,78.2,4.4,3.2,3,44.7
O=C(N/N=C/c1ccncc1)c1cnccn1,58.4,3.5,Active,45.7,40.4,5.4,4.5,3.2,32.3
O=C(N/N=C/c1ccccn1)c1cnccn1,56.4,2.4,Active,32.2,75.5,4.5,3,4.4,44.9
O=C(N/N=C/c1ccc(C(F)(F)F)cc1)c1cnccn1,27.7,3.1,–,30.2,54.5,2.4,4,3.9,48.3
